Source: ChEMBL document CHEMBL5154713, “Illuminating a Dark Kinase: Structure-Guided Design, Synthesis, and Evaluation of a Potent Nek1 Inhibitor and Its Effects on the Embryonic Zebrafish Pronephros” (J Med Chem, 2022)

Key:
[1] = molecular target: Serine/threonine-protein kinase 4 (Homo sapiens) (UniProt Q13043); assay: Inhibition of human full length recombinant MST1 assessed as residual activity at 1 uM using KKSRGDYMTMQIG as substrate incubated for 40 mins in presence of [gamma 33P]-ATP by radiometric scintillation counting assay relative to control
Sequence of Serine/threonine-protein kinase 4 (Homo sapiens) (Q13043 whole entry): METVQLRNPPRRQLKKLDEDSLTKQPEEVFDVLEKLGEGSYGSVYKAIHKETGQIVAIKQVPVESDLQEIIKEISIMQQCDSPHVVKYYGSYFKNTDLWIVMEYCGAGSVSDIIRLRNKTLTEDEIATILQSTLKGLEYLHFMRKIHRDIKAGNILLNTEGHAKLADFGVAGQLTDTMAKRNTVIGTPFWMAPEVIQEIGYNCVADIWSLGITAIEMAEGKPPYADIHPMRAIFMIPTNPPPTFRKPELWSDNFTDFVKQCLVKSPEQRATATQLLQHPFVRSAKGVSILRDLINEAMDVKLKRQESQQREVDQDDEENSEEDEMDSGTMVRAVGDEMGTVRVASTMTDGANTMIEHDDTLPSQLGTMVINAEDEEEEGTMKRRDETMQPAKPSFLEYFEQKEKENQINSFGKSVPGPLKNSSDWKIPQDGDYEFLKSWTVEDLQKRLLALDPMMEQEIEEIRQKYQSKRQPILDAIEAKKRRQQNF
Summary of the method: (§1)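 Commercial radiometric panel of 50 kinases. Each recombinant human kinase was tested at a single compound concentration of 1 μM. ATP was set within 15 μM of the apparent Km for ATP for each kinase. Residual activity is relative to control and is the mean of two independent experiments.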

[2] = molecular target: Phosphatidylinositol 4,5-bisphosphate 3-kinase catalytic subunit alpha isoform (Homo sapiens) (UniProt P42336); assay: Inhibition of human full length recombinant PI3Kalpha assessed as residual activity at 1 uM using phosphatidylinositol 4,5-bisphosphate as substrate incubated for 40 mins in presence of ATP by HTRF assay relative to control
Sequence of Phosphatidylinositol 4,5-bisphosphate 3-kinase catalytic subunit alpha isoform (Homo sapiens) (P42336 whole entry, canonical isoform): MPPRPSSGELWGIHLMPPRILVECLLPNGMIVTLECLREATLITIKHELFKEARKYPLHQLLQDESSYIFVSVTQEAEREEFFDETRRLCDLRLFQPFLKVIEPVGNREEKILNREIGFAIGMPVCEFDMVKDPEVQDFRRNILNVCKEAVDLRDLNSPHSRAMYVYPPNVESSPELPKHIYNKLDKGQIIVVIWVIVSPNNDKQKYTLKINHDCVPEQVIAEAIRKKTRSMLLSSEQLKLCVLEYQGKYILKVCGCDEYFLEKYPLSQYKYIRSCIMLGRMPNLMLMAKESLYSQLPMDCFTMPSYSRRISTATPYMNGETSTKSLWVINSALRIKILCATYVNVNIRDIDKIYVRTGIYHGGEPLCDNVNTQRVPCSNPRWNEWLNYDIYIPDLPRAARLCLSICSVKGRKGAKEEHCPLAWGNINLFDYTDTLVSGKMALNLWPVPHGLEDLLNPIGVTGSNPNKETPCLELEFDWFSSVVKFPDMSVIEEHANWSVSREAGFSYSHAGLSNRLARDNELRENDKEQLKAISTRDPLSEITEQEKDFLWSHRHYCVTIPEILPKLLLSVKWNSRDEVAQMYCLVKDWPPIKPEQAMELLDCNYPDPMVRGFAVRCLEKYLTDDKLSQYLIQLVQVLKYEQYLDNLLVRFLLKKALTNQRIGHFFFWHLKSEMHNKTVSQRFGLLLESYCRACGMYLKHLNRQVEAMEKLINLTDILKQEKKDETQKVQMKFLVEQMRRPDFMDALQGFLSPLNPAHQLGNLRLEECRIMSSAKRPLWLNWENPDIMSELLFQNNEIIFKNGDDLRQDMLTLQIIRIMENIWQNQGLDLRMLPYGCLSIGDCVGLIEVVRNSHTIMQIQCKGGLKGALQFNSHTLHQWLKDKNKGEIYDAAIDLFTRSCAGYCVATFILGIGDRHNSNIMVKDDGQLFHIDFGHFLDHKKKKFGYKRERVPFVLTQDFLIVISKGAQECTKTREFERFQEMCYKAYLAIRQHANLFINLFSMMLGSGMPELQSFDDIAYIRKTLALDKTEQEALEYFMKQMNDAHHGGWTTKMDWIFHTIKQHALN

[3] = molecular target: Tyrosine-protein kinase ABL1 (Homo sapiens) (UniProt P00519); assay: Inhibition of human recombinant ABL (27 to end residues) assessed as residual activity at 1 uM using EAIYAAPFAKKK as substrate incubated for 40 mins in presence of [gamma33P-ATP] by radiometric scintillation counting analysis; summary of the method: as §1
Sequence of Tyrosine-protein kinase ABL1 (Homo sapiens) (P00519 whole entry): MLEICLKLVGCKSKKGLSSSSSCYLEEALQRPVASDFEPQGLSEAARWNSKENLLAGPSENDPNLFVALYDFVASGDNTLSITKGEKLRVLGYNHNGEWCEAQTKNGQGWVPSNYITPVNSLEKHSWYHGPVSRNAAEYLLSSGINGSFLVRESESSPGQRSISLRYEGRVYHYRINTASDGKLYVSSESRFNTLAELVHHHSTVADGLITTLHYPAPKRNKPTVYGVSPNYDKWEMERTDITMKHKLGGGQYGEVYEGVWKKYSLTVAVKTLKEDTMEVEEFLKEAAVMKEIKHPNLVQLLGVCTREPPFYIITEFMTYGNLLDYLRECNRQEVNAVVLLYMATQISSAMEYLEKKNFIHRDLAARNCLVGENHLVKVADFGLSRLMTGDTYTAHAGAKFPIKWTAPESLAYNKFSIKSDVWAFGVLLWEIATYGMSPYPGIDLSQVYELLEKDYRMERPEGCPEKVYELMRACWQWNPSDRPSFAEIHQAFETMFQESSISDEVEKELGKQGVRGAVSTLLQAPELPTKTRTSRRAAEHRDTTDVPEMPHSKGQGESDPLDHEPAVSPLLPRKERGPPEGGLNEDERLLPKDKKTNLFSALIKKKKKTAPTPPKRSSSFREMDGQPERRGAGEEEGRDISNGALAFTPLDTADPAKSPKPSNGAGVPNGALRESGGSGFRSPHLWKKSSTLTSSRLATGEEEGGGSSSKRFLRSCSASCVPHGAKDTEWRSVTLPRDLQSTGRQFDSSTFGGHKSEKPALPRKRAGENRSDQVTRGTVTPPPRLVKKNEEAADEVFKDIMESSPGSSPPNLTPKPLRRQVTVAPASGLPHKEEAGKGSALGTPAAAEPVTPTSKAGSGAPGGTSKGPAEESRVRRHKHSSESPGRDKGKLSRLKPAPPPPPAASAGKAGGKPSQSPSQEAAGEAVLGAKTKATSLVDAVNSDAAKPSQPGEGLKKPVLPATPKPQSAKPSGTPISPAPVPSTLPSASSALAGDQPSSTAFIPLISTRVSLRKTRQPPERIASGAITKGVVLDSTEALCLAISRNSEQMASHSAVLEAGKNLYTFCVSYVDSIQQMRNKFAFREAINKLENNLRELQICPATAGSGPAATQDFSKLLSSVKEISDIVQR

[4] = Toxicity in fluorescence-labelled Zebrafish pronephron assessed as increase in impaired renal clearance at 10 to 20 uM; design: species or system Danio rerio; details: in vivo, dose 10-20 µM
Summary of the method: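 Wild-type embryos exposed from 6 hpf to E3/0.2% DMSO controls or 10 and 20 μM compound, in E3 with 75 μM PTU. At 48 h, 100 nM PT-Yellow for 20 min, washed, then returned to compound up to 96 h total. Anesthetized embryos imaged in agarose molds by widefield microscopy, 33 Z-slices. Tubule fluorescence and area quantified from summed deconvolved projections. n = 3–5.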

[5] = molecular target: T1, Serine/threonine-protein kinase Nek1 (Homo sapiens, UniProt Q96PY6); assay: Inhibition of human recombinant NEK1 (1 to 505 residues) using RLGRDKYKTLRQIRQ as substrate incubated for 40 mins in presence of [gamma-33P]-ATP by radiometric scintillation counting assay
T1 sequence (Q96PY6 whole entry): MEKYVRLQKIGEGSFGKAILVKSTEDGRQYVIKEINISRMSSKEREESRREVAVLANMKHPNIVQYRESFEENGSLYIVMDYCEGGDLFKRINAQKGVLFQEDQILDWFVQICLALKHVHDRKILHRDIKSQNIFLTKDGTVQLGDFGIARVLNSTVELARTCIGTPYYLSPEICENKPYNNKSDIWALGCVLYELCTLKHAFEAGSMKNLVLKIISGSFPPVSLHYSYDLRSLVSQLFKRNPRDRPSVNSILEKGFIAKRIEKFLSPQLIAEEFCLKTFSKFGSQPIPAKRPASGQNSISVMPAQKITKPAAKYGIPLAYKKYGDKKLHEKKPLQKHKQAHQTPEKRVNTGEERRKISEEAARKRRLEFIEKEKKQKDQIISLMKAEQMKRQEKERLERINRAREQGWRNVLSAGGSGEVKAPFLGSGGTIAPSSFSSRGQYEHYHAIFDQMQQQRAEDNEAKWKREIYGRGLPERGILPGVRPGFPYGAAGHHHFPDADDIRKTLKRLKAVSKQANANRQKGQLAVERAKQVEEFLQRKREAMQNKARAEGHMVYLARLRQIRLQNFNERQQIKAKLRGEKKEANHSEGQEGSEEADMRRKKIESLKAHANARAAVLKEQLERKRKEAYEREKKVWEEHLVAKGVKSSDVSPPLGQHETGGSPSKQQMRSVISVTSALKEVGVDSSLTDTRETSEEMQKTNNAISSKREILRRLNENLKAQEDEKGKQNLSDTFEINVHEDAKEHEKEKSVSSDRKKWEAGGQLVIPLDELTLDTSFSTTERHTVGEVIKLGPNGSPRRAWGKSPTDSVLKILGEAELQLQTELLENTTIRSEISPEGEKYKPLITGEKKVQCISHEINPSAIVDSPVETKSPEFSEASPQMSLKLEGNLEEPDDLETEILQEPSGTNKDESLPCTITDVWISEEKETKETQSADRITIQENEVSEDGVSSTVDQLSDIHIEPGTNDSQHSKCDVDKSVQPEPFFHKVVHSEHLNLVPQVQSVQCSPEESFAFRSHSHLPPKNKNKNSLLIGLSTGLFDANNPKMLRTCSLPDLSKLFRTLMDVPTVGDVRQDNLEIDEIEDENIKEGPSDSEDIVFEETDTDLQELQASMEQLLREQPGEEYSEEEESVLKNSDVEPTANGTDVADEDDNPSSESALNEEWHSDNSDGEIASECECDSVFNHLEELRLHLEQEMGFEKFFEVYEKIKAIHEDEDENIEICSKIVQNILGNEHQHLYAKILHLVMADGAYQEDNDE
Summary of the method: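 Eurofins IC50Profiler radiometric assay on recombinant human Nek1 (1−505), ATP at 10 μM or 90 μM (near Km). Nine concentrations at half-log steps from 10 μM to 1 nM, with vehicle controls. IC50 and 95% CI obtained by four-parameter nonlinear regression. Mean of two independent experiments.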

[6] = molecular target: Calcium/calmodulin-dependent protein kinase type 1G (Homo sapiens) (UniProt Q96NX5); assay: Inhibition of recombinant full length human CaMK1gamma assessed as residual activity at 1 uM using KKLRRTLSFAEPG as substrate incubated for 40 mins in presence of [gamma-33ATP] by radiometric scintillation counting analysis relative to control; summary of the method: as §1
Sequence of Calcium/calmodulin-dependent protein kinase type 1G (Homo sapiens) (Q96NX5 whole entry): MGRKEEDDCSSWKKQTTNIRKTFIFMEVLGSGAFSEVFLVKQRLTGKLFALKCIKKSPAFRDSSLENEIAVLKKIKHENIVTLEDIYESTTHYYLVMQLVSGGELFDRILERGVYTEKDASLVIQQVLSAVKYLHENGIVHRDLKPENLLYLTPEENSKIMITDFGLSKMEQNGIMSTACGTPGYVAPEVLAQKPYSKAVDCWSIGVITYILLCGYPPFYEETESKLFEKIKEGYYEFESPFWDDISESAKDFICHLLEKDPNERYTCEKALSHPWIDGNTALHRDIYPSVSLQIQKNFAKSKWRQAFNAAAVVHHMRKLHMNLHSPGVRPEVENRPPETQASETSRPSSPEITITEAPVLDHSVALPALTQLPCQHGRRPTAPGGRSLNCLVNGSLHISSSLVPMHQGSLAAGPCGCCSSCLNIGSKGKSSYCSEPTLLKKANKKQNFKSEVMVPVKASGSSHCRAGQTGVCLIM

[7] = Toxicity in wild-type Zebrafish embryos assessed as lethality at 30 uM measured after 72 hrs; design: species or system Danio rerio; details: in vivo
Summary of the method: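 Wild-type zebrafish embryos with intact chorions were selected at 4 hpf, 15 per group, in E3 medium. At 6 hpf a 10× dilution of a DMSO stock was added to give final concentrations of 0.05–30 μM. Survival was scored every 24 h by heartbeat over 120 h. The 30 μM group was run in 5 replicates and the others at least in triplicate.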

[8] = molecular target: Serine/threonine-protein kinase Nek3 (Homo sapiens) (UniProt P51956); assay: Inhibition of recombinant full-length human NEK3 assessed as residual activity at 1 uM using myelin basic protein as substrate measured after 40 mins in presence of [gamma33P]ATP by radiometric scintillation counting method relative to control; summary of the method: as §1
Sequence of Serine/threonine-protein kinase Nek3 (Homo sapiens) (P51956 whole entry): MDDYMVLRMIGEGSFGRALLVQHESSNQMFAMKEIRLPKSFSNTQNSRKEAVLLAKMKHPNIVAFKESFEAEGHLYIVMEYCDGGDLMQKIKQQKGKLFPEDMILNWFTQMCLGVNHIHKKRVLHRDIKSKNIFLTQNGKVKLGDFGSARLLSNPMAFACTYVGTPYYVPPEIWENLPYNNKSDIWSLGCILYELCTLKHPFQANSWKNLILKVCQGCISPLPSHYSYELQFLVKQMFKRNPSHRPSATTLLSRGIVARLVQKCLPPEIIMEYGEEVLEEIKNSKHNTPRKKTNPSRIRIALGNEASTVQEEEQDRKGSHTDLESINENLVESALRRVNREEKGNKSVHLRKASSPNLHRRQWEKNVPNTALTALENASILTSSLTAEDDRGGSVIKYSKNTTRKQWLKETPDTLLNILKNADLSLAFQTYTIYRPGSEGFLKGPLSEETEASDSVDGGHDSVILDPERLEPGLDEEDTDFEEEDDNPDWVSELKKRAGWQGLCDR

[9] = molecular target: Serine/threonine-protein kinase Nek11 (Homo sapiens) (UniProt Q8NG66); assay: Inhibition of human full length recombinant NEK11 assessed as residual activity at 1 uM using myelin basic protein as substrate incubated for 40 mins in presence of [gamma 33P]-ATP by radiometric scintillation counting assay relative to control; summary of the method: as §1
Sequence of Serine/threonine-protein kinase Nek11 (Homo sapiens) (Q8NG66 whole entry): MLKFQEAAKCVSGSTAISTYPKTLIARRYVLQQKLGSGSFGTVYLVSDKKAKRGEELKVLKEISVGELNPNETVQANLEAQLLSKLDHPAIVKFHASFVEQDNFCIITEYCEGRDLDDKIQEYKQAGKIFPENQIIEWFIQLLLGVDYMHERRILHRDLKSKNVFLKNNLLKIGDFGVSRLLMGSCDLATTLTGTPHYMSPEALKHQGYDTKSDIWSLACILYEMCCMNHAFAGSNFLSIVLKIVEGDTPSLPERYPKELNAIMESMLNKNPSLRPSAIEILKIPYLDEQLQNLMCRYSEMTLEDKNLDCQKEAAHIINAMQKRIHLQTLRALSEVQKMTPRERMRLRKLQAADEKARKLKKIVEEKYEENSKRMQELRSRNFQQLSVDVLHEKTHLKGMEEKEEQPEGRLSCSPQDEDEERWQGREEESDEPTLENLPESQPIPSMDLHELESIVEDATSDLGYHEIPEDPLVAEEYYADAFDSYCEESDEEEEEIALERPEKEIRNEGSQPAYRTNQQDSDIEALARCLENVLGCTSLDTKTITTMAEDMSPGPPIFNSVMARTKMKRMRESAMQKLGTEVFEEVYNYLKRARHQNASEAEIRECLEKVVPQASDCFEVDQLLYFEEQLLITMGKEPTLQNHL

[10] = molecular target: Protein kinase C alpha type (Homo sapiens) (UniProt P17252); assay: Inhibition of recombinant human full length PKCalpha assessed as residual activity at 1 uM using histone H1 as substrate measured after 40 mins in presence of [gamma33P]ATP by radiometric scintillation counting method relative to control; summary of the method: as §1
[11] = test system: RAF proto-oncogene serine/threonine-protein kinase (Homo sapiens), P04049 [Y340D,Y341D]; assay: Inhibition of human c-Raf (Raf-1) Y340D/Y341D mutant (306 to end) as residual activity at 1 uM using inactive MEK1 as substrate incubated for 40 mins in presence of [gamma 33P]-ATP by radiometric scintillation counting assay relative to control; summary of the method: as §1

Compound: O=S(=O)(N[C@@H](CO)Cc1c[nH]c2ccccc12)c1ccc(-c2ccnc3[nH]ccc23)cc1
- Activity [1]: > 75%
- Activity [2]: > 75%
- Activity [3]: > 75%
- Activity [4]: Toxic
- IC50 [5]: 330 nM
- Activity [6]: > 75%
- Activity [7]: Toxic
- Activity [8]: > 75%
- Activity [9]: > 75%
- Activity [10]: > 75%
- Activity [11]: > 75%
